Structures are written as SMILES. pIC50: −log10 of the molar value. Values after ≈ are worked out from the molar mass of the structure shown. Active and inactive are the calls of the source. The rule behind the calls is not given here.

One assay has as its target DNA gyrase subunit B (Escherichia coli, UniProt P0AES6). As to the kind of experiment: Inhibition of Escherichia coli JM109 DNA gyrase subunit B assessed as ATP hydrolysis by ATPase assay.
For assay [1], the target named is DNA gyrase subunit A (Escherichia coli K-12) (UniProt P0AES4). As to the kind of experiment: Inhibition of Escherichia coli K-12 DNA gyrase A expressed in Escherichia coli DC2 assessed as compound concentration required for => 4-fold induction of luxCDABE operon by reported gene assay. An outline of the steps:
(§1)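 E. coli DC2 carrying a gyrA or sulA promoter–luxCDABE (Photorhabdus) fusion plasmid. Grown overnight at 37°C in LB with 2 μg/ml tetracycline, then diluted 1:100 in LB without tetracycline and precultured 1.5 h at 37°C. Compounds were added from DMSO stocks to 1% final DMSO and incubated 5 h at 37°C. Bioluminescence was divided by A595, and induction factor is the treated/untreated ratio. The value is the lowest test concentration giving ≥4-fold induction.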

The target of assay [2] is T1, Cell division inhibitor SulA (Escherichia coli K-12) (UniProt P0AFZ5).
T1 sequence (whole entry): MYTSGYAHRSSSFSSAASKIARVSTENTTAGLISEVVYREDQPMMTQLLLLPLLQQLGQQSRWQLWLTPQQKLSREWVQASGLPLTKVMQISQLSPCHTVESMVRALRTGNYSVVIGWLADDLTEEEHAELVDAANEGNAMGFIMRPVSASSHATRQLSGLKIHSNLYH
As to the kind of experiment: Inhibition of Escherichia coli K-12 DNA sulA expressed in Escherichia coli DC2 assessed as compound concentration required for => 4-fold induction of luxCDABE operon by reported gene assay. An outline of the steps:
as §1

For assay [3], the system named is Staphylococcus aureus. As to the kind of experiment: Antibacterial activity against Staphylococcus aureus ATCC 29213 by broth microdilution method. In kind it is functional.
Assay [4] concerns Staphylococcus aureus. As to the kind of experiment: Antibacterial activity against Staphylococcus aureus ATCC 43300 by broth microdilution method. In kind it is functional.
Assay [5] relates to Staphylococcus aureus. As to the kind of experiment: Antibacterial activity against Staphylococcus aureus 80CR5 by broth microdilution method. The assay is classed as functional.
Assay [6] deals with Streptococcus pneumoniae. As to the kind of experiment: Antibacterial activity against Streptococcus pneumoniae ATCC 49619 by broth microdilution method. In kind it is functional.
For assay [7], the system named is Streptococcus pneumoniae. As to the kind of experiment: Antibacterial activity against Streptococcus pneumoniae SL336-T by broth microdilution method. In kind it is functional.
The subject of assay [8] is Streptococcus pneumoniae. As to the kind of experiment: Antibacterial activity against Streptococcus pneumoniae TUPELO by broth microdilution method. In kind it is functional.
Another assay relates to Enterococcus faecalis. As to the kind of experiment: Antibacterial activity against Enterococcus faecalis ATCC 29212 by broth microdilution method. The assay is classed as functional.
The test system of a further assay is Enterococcus faecium. As to the kind of experiment: Antibacterial activity against Enterococcus faecium ATCC 19434 by broth microdilution method. In kind it is functional.
Assay [9] deals with Escherichia coli. As to the kind of experiment: Antibacterial activity against Escherichia coli ATCC 25922 by broth microdilution method. In kind it is functional.
Assay [10] concerns Escherichia coli. As to the kind of experiment: Antibacterial activity against Escherichia coli UB1005 by broth microdilution method. In kind it is functional.
Assay [11] relates to Escherichia coli. As to the kind of experiment: Antibacterial activity against Escherichia coli DC2 by broth microdilution method. In kind it is functional.
Another assay relates to Klebsiella pneumoniae. As to the kind of experiment: Antibacterial activity against Klebsiella pneumoniae ATCC 27736 by broth microdilution method. In kind it is functional.
Assay [12] concerns Pseudomonas aeruginosa. As to the kind of experiment: Antibacterial activity against Pseudomonas aeruginosa ATCC 27853 by broth microdilution method. In kind it is functional.
Assay [13] deals with Pseudomonas aeruginosa. As to the kind of experiment: Antibacterial activity against Pseudomonas aeruginosa K799/WT by broth microdilution method. In kind it is functional.
Assay [14] concerns Pseudomonas aeruginosa. As to the kind of experiment: Antibacterial activity against Pseudomonas aeruginosa K799/61 by broth microdilution method. The assay is classed as functional.
Assay [15] concerns the target DNA gyrase (Escherichia coli). As to the kind of experiment: Inhibition of Escherichia coli JM109 DNA gyrase assessed as DNA triple helix formation by supercoiling assay.

DNA gyrase subunit A (Escherichia coli K-12), sequence (P0AES4 whole entry, the tested form may be a part): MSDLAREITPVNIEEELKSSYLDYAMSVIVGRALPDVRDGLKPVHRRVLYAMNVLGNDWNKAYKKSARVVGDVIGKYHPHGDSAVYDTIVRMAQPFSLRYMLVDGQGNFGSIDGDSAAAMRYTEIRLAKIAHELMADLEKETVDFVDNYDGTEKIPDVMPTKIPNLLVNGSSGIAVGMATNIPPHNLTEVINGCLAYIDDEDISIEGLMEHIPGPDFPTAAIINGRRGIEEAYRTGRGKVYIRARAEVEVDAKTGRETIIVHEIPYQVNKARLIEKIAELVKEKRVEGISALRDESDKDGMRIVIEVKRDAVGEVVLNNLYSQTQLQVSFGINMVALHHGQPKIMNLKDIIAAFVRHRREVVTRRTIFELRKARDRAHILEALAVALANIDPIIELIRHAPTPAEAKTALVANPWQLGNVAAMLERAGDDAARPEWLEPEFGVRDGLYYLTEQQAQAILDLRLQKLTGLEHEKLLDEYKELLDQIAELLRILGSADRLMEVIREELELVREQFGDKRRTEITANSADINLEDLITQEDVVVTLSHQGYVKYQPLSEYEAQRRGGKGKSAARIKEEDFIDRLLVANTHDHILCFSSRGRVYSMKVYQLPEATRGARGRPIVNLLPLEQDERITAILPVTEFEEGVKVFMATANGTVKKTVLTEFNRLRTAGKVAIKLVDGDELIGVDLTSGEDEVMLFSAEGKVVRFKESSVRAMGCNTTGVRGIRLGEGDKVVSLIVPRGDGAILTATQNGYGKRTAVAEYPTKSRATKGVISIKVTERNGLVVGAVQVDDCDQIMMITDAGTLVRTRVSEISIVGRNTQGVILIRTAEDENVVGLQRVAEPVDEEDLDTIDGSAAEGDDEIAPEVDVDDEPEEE

For the compound `CCCc1cc(C(=O)Nc2c(O)c3ccc(O[C@@H]4OC(C)(C)[C@H](OC)[C@@H](OC(=O)c5ccc(C)[nH]5)[C@H]4O)c(C)c3oc2=O)ccc1O`, the pIC50 was 7.08 on DNA gyrase subunit B and 7.72 in assay [15]. Besides, the Activity in assay [1] amounted to 3.1 µM; in assay [2], 1.6 µM. Further, the MIC is no more than 0.06 µg/mL against Staphylococcus aureus [3]; no more than 0.06 µg/mL in the assay with Staphylococcus aureus [4]; 32 µg/mL (≈ 49.2 µM) against Staphylococcus aureus [5]; 2 µg/mL (≈ 3.07 µM) in the assay on Streptococcus pneumoniae [6]; 2 µg/mL (≈ 3.07 µM) in the assay with Streptococcus pneumoniae [7]; 4 µg/mL (≈ 6.15 µM) in the assay on Streptococcus pneumoniae [8]. The MIC in the assay on Enterococcus faecalis is 16 µg/mL (≈ 24.6 µM); with Enterococcus faecium, greater than 32 µg/mL; with Escherichia coli [9], greater than 32 µg/mL; in the assay on Escherichia coli [10], greater than 32 µg/mL; against Escherichia coli [11], 8 µg/mL (≈ 12.3 µM); against Klebsiella pneumoniae, greater than 32 µg/mL. Also, the figures for the MIC against Pseudomonas aeruginosa [12], in the assay on Pseudomonas aeruginosa [13] and against Pseudomonas aeruginosa [14] were greater than 32 µg/mL, greater than 32 µg/mL and 0.5 µg/mL (≈ 0.768 µM), respectively.
With `CO[C@@H]1[C@@H](OC(=O)c2ccc(C)[nH]2)[C@@H](O)[C@H](Oc2ccc3c(O)c(NC(=O)c4cc(C)c(O)c(C)c4)c(=O)oc3c2)OC1(C)C`, the pIC50 at DNA gyrase subunit B was 6.64; in [15] it was 6.92. Besides, the Activity in [1] was greater than 100 µM. Also, the result in [2] was inactive. Moreover, the MIC against Staphylococcus aureus [3] was 4 µg/mL (≈ 6.42 µM); against Staphylococcus aureus [4] it was 4 µg/mL (≈ 6.42 µM); with Staphylococcus aureus [5], greater than 32 µg/mL; with Streptococcus pneumoniae [6] it was 8 µg/mL (≈ 12.8 µM); against Streptococcus pneumoniae [7] it was 16 µg/mL (≈ 25.7 µM); against Streptococcus pneumoniae [8] it was 16 µg/mL (≈ 25.7 µM). The MIC in the assay on Enterococcus faecalis is 16 µg/mL (≈ 25.7 µM); with Enterococcus faecium, greater than 32 µg/mL; in the assay with Escherichia coli [9], greater than 32 µg/mL; in the assay on Escherichia coli [10], greater than 32 µg/mL; against Escherichia coli [11], greater than 32 µg/mL; with Klebsiella pneumoniae, greater than 32 µg/mL. Further, the minimal inhibitory concentration (MIC) with Pseudomonas aeruginosa [12] was greater than 32 µg/mL; in the assay on Pseudomonas aeruginosa [13], greater than 32 µg/mL; against Pseudomonas aeruginosa [14], 8 µg/mL (≈ 12.8 µM).
